Most compounds without a hit are left out; they make up all but 2.9% or so of the library.
VIM-2 inh = VIM-2 metallo-beta-lactamase inhibitors, primary screen, biochemical, epi-absorbance readout, Pseudomonas aeruginosa enzyme. AID 1527, 2009. 290,000 compounds, 0.89% hits. inhibition, % at 5.6 µM. purified VIM-2, nitrocefin hydrolysis, epi-absorbance fluorescence;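 active means inhibition above the mean of all tested compounds plus 3 SD, cutoff set per screening run, cut at about 7.5% in these data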;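 further: red hydrolysis product quenches plate fluorescence so inhibitors raise well fluorescence; 0% = enzyme with DMSO and 100% = DMSO without enzyme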
Mot1-301 SUMO = yeast Mot1-301 growth rescue at high temperature, primary screen, SUMOylation pathway inhibitor project, S. cerevisiae, ATP luminescence, 38.5C. AID 2716, 2010. S. cerevisiae Mot1-301 growth rescue; percent above DMSO median, 100 means doubled. growth rescue, % at 18.8 µM. 320,000 compounds, 1% hits;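 active means every valid replicate shows activation above 250% relative to neutral control wells; inactive means the rest, any valid replicate at or below 250%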;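 further: OY570 slx delta 5 strain wells were the positive control but not used for scaling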
IMP-1 inh = IMP-1 metallo-beta-lactamase inhibitors, primary screen, biochemical, epi-absorbance readout, Pseudomonas aeruginosa enzyme | inhibition, % at 5.6 µM | AID 1556, 2009 | 290,000 compounds, 0.45% hits | purified IMP-1, nitrocefin hydrolysis, epi-absorbance fluorescence;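 active means inhibition above the mean plus 3 SD of all compounds in the same screening run, cut at about 4.5% in these data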;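 further: 0% = IMP-1 with DMSO and 100% = DMSO wells lacking enzyme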
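System: purified IMP-1; amount: IMP-1 0.2 nM before substrate addition; compound: single dose, 5.6 µM; times: 25 °C, 15 min preincubation, 25 min reaction; signal: Epi-absorbance via hydrolysed-nitrocefin quenching of white-plate fluorescence, 480/530 nm, EDTA stop; benchmarks: DMSO with and without IMP-1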
NALP1 inh = NALP1 inflammasome inhibitors in reconstituted yeast, colorimetric, S. cerevisiae, triplicate retest | S. cerevisiae NALP1/ASC/caspase-1 growth, X-gal OD620, 72 h | inhibition, % at 10 µM | 280,000 compounds, 0.61% hits | AID 2071, 2009; in the data active means inhibition mostly above about 24%, no sharp cut-off; inactive means mostly below about 32%
SUMO HTRF inh = inhibitors of in vitro SUMOylation cascade, primary screen, biochemical, HTRF, uHTS. AID 2006, 2009. HTRF SUMOylation assay, SAE1/SAE2 + UBC9. 290,000 compounds, 0.36% hits. inhibition, % at 35 µM. SUMO-conjugating enzyme UBC9 (Homo sapiens), P63279; in the data active means inhibition above about 50%, passing the limit was not always enough
Target sequence (P63279 whole entry, looked up): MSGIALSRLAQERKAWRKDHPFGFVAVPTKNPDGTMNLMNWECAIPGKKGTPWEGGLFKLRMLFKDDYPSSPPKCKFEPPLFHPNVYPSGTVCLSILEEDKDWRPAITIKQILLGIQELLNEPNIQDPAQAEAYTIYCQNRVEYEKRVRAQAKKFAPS
FID counter = compounds displacing fluorescent DNA intercalator, primary screen, artefact control for HCV NS3 helicase inhibitor project, biochemical, FID fluorescence; inhibition, % at 7.9 µM; DNA fluorescent intercalator displacement; 290,000 compounds, 0.17% hits; AID 1845, 2009; in the data active means inhibition above about 37%;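 further: 0% = vehicle and 100% = reference compound; higher means more ethidium bromide displaced from hairpin DNA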
* = called active by the depositor; . = not tested or not shown.

SMILES | VIM-2 inh | Mot1-301 SUMO | IMP-1 inh | NALP1 inh | SUMO HTRF inh | FID counter
CCc1ccc(-n2c(O)c(/C=N/NC(=O)c3ccncc3)c(=O)[nH]c2=O)cc1 | -3.4 | 24.3 | 12.8* | 40.3 | 6.5 | -13.2
COc1ccc(OC)c(CN2CCN(C(=O)Cc3ccccc3)CC2)c1 | 0.3 | -12.4 | -0.8 | 16.0 | 20.9 | -8.3
CCN(CC)P(=O)(NC(=O)C(Cl)(Cl)Cl)N(CC)CC.[Cl-].[Cl-].[Cl-].[Nd+3] | -1.3 | . | 22.2* | -4.6 | 9.7 | 1.3
Cc1cc(C=C2C(=O)NC(=S)NC2=O)c(C)n1-c1ccc2c(c1)OCO2 | -1.2 | 7.5 | -4.1 | 1.3 | 78.6* | -5.0
Cc1cc(C=C2C(=O)N(C)C(=S)N(C)C2=O)c(C)n1C1CCCC1 | -2.8 | -15.0 | 1.6 | 5.5 | 0.8 | -6.1
CCOC(=O)C1(c2ccccc2)CCN(CCC(=O)Nc2ccc(F)cc2)CC1 | . | 10.4 | . | . | . | .
O=c1[nH]c(=O)n(CCC2=CCCCC2)c(O)c1/C=N/Nc1ccccc1 | 1.3 | 291.4* | -0.7 | 10.6 | -4.6 | -25.0
Cc1ccc(C2SCC(=O)Nc3c2c(=O)[nH]n3C2CCOC(C)(C)C2)cc1 (centres undefined) | -2.2 | 3.3 | -1.8 | 36.2 | 2.3 | -11.8
C[N+](C)(C)CC(=O)O | . | 16.1 | . | . | . | .
Cc1ccc(-n2c(-c3cccs3)nc3ccccc3c2=O)cc1 | -3.3 | -13.8 | -1.4 | 4.3 | 25.4 | -4.6
Fc1ccc(C(OCCN2CCCC2)c2ccc(Br)cc2)cc1 (centres undefined) | -0.6 | -18.2 | -1.1 | 47.1* | -7.6 | 15.0
CCOC(=O)C1=C(C)OC(N)=C(C(=O)OCC)[C@@]12C(=O)N(CC(N)=O)c1ccccc12 | -0.2 | -23.0 | -4.1 | 4.0 | 16.3 | -20.9
CCOC(=O)c1c(C)n(Cc2ccc3c(c2)OCO3)c2ccc(O)cc12 | -1.0 | 4.8 | -2.8 | -7.1 | 7.0 | -19.0
CC(=NCc1ccco1)c1c(O)n(C)c(=O)n(C)c1=O | -1.9 | -0.5 | -1.7 | 41.8* | 3.2 | -3.2
CCOC(=O)C1=C(N)OC2=C(C(=O)CCC2)[C@]12C(=O)N(CC(N)=O)c1ccccc12 | -2.6 | -4.6 | -1.6 | 36.0* | 17.6 | -12.4
O=c1cccc2n1CC1CC2CN(CC(O)CN2CC3CC(C2)c2cccc(=O)n2C3)C1 (centres undefined) | -3.1 | -7.3 | 0.2 | 17.5 | -9.0 | -6.7
Cc1cc2c(C(F)(F)F)cc(=O)oc2c2c1NCCC2 | -3.7 | 10.0 | -4.8 | 8.7 | 18.3 | 0.3
O=c1[nH]c(O)c(N=Nc2cc(C(F)(F)F)ccc2Cl)c(=O)[nH]1 | 11.4* | -8.6 | 0.3 | 8.9 | 2.1 | 9.7
CN1CCC(N(C)c2nc(-c3ccc([N+](=O)[O-])cc3)nc3ccccc23)CC1 | 9.9* | . | -2.0 | 23.0 | 5.4 | 45.9*
COC(=O)C1=C(c2c(C)noc2C)C[C@@H]2CC[C@H]1N2C(=O)NC1CCCCC1 | . | -2.6 | . | . | . | .
CCN1C(=O)C(=Cc2cc(C)n(C3CC3)c2C)C(=O)N(CC)C1=S | 0.1 | -29.8 | 11.6* | 21.0 | 29.3 | -20.0
CCC(C)n1c(O)c(/C=N/Nc2ccccc2)c(=O)[nH]c1=S (centres undefined) | -3.6 | 354.7* | -4.1 | 7.5 | -1.4 | 1.3
CN1C(=O)/C(=C\c2ccc(Br)s2)C(=O)NC1=S | 3.3 | -27.6 | 3.8 | 3.3 | 0.4 | -0.5
O=c1[nH]c(=S)n(Cc2ccc(F)cc2)c(O)c1C=NCc1ccc2c(c1)OCO2 | -0.5 | 2.8 | -1.9 | . | 15.6 | -0.1
Cc1cccc(CNCCc2c[nH]c3ccccc23)c1 | 1.1 | 285.6* | 0.1 | 12.1 | -13.2 | 12.6
SMILES | VIM-2 inh | Mot1-301 SUMO | IMP-1 inh | NALP1 inh | SUMO HTRF inh | FID counter
Cc1ccccc1-n1c(O)c(/C=N/N2CCOCC2)c(=O)[nH]c1=S | 1.4 | -10.8 | -0.1 | 31.0 | -6.1 | -5.7
C=CCn1c(O)c(/C=C2/C=c3ccccc3=N2)c(=O)[nH]c1=S | 0.6 | -7.8 | 10.6* | 6.3 | 10.5 | 1.5
O=c1[nH]c(=S)n(Cc2ccc(F)cc2)c(O)c1/C=N/N1CCCCCC1 | -2.4 | -21.1 | -0.9 | 46.1* | 1.8 | -3.3
O=c1[nH]c(=O)n(CCC2=CCCCC2)c(O)c1/C=N/Nc1cccc2ccccc12 | -1.3 | 9.0 | -1.1 | . | 45.0 | -14.6
CN1CCN(S(=O)(=O)c2cnc(Cl)c(Br)c2)CC1 | -3.0 | -8.4 | 0.1 | 30.4 | 13.4 | -0.5
CC12CN3CN(C1)CC(C)(C3)C2=NO | -2.6 | -6.2 | -3.7 | 11.7 | 4.2 | -6.8
CC(C)(C)n1cc(C(=O)c2ccccc2OCCCF)cn1 | 10.7* | -7.8 | -0.8 | 15.6 | -3.5 | -12.6
CC(C)c1ccc(-n2c(O)c(/C=N/NC(=O)c3ccncc3)c(=O)[nH]c2=O)cc1 | -4.2 | 15.8 | -2.8 | 37.3 | 11.3 | -15.7
COC(=O)C1=C(c2cccc(C#N)c2)C[C@@H]2CC[C@H]1N2C(=O)NCC1CC1 | . | -1.2 | . | . | . | .
O=C1NC(=S)NC(=O)C1=Cc1ccc(Br)s1 | 2.8 | -28.4 | 7.1* | 2.3 | 13.7 | 5.7
Nc1ccccc1Cl | . | 113.1 | . | . | . | .
Cc1ccccc1-n1c(-c2ccoc2)nc2ccccc2c1=O | -2.8 | -11.6 | -1.6 | 8.4 | 4.1 | -7.5
CCCCCSc1cc(OC)c(CCN(C)C)cc1OC | -4.5 | -18.5 | -3.7 | 21.7 | 17.2 | 36.9*
CC(=NCCCn1ccnc1)c1c(O)n(C)c(=O)n(C)c1=O | 66.5* | -9.2 | -1.9 | 22.7 | -2.5 | 2.6
COC(=O)C1=C(c2ccc(S(C)(=O)=O)cc2)C[C@@H]2CC[C@H]1N2C(=O)NC1CCCCC1 | . | -11.8 | . | . | . | .
CC[N+](C)(CC)CCCCOc1ccc2c(c1)C(=O)c1cc(OCCCC[N+](C)(CC)CC)ccc1-2 | 0.3 | -0.3 | -1.3 | 21.8 | 7.8 | 87.8*
Cc1ccc(CN2C(=O)NC(=O)C3(Cc4c(nc5ccccn5c4=O)N4CCCCCC43)C2=O)cc1 (centres undefined) | -4.1 | 24.5 | -0.8 | 32.4 | 17.9 | -13.9
Nc1c2c(nc3sc4c(c13)CCCCC4)CCCC2 | 2.3 | 9.6 | -2.4 | 66.9* | 3.9 | 1.8
CCc1ccc(C(=O)C23CN4CN(CN(C4)C2)C3)cc1 | -6.4 | 351.2* | -3.0 | 6.1 | -15.0 | -0.2
O=c1[nH]c(=S)n(C2CC2)c(O)c1/C=N/Nc1cccc2ccccc12 | 0.1 | -15.7 | 2.3 | 1.8 | 37.1 | 3.4
O=C1NC(=O)N(Cc2ccco2)C(=O)/C1=C/c1cccn1CCOc1ccccc1Cl | -1.7 | 45.5 | -0.7 | 14.6 | 65.6* | -18.8
O=[N+]([O-])c1cccc2c([As](=O)(O)O)cccc12 | -1.6 | -4.0 | -3.9 | -2.6 | 10.6 | 0.8
